# CAL PDZ FP-1 = blocks peptide binding to human CAL PDZ domain; Q9HD26; purified CAL PDZ, TMR-peptide fluorescence polarization, 1 h; inhibition, % at 20 µM; 330,000 tested, 0.02% active;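 active = highest replicate inhibition of at least 40%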;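 note: plate controls were DMSO neutral control wells for no effect and unlabeled competitor peptide control wells for full effect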
#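 material = purified tagged CAL PDZ domain construct (CerCALP) | buffer or medium = sodium phosphate/NaCl buffer pH 7.4 with TCEP, IgG, Thesit | reagent = TMR-labelled reporter peptide T*-PRC34 bound in PDZ groove | incubation = 1 h room-temperature incubation prior to read | measured by = fluorescence polarization (mP) | evaluation = percent inhibition from loss of millipolarization | control set = unlabelled peptide and DMSO controls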
# CAL PDZ FP-2 = CAL PDZ (human) peptide binding inhibition. Q9HD26. inhibition, % at 24.9 µM. 300,000 tested, 0.92% active. purified CAL PDZ, TMR-peptide fluorescence polarization, 1 h;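 active = mean inhibition of at least 30% with at least half of replicates also reaching 30%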;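 note: 0% = DMSO neutral control and 100% = excess unlabeled competitor peptide PRC23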
# ARNT TACC3 PPI = disruptors of human ARNT/TACC3 interaction. Q9Y6A5. AlphaScreen His-ARNT PAS-B/GST-TACC3 binding, luminescence; TACC3 fragment carries E629A point mutation. inhibition, % at 9.99 µM. 390,000 tested, 0.66% active;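 active = mean inhibition of replicates at least 50% and at least half of replicates each reaching 50%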;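 note: 0% = complete ARNT plus TACC3 wells and 100% = ARNT alone without TACC3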
# * marks the source's active call; other numbers are inactive results; / = not tested or not shown; + = active, no number. The list is not random: actives were taken first. Their share in the collection is about 1.2%.
SMILES,CAL PDZ FP-1,CAL PDZ FP-2,ARNT TACC3 PPI
CC1CC(C)CN(S(=O)(=O)c2ccc(C(=O)Nc3nnc(C4CC4)o3)cc2)C1 (stereo not drawn),-2.5,8.4,7.2
COCCCNC(=O)C1CC(=O)OC1c1ccc(OC)c(OC)c1 (stereo not drawn),0.8,42.5*,0.2
COCC(=O)Nc1ccc2c(c1)[C@H]1C[C@H](CC(=O)NC3CCCCC3)O[C@@H](CO)[C@H]1O2,/,/,-4.2
C[C@@H]1CN([C@H](C)CO)C(=O)c2cc(C#CCc3ccccc3)cnc2O[C@@H]1CN(C)Cc1cccnc1,/,/,-5.3
O=C(NC[C@@H]1[C@@H](c2ccccc2)[C@@H](CO)N1CC1CCCC1)c1cccnc1,/,/,0.0
Cc1nc(/C=[N+](\[O-])C(C)(C)/C=N/O)n(O)c1C,0.0,59.4*,2.2
C[C@@H]1CN([C@@H](C)CO)S(=O)(=O)c2ccc(-c3cccc(C#N)c3)cc2O[C@H]1CN(C)C(=O)c1cccnc1,/,/,3.0
C=CCN1C=C2C(=O)C(C)(OC(=O)CCC(=O)OC)C(=O)C=C2C=C1C1CC1 (stereo not drawn),-0.1,-1.4,2.7
COc1cc(C(=O)NCCc2ccc(S(=O)(=O)N3CCCC3)cc2)cc(OC)c1OC,-0.7,/,-6.5
O=C(NC(=S)NNC(=O)c1cnccn1)c1ccc(F)cc1,0.3,0.3,67.7*
COc1ccc(C2OC(=O)CC2C(=O)NCc2ccc(C)cc2)cc1OC (stereo not drawn),-2.2,2.4,4.9
O=C(O)CNC(=O)c1ccc(NS(=O)(=O)c2ccc3ccccc3c2)cc1,-1.2,-1.6,-25.6
Cc1cccc(CSc2nn3c(=O)c(C)nnc3s2)c1,-2.3,-0.8,/
CCOC(=O)C(NC(=O)c1cccnc1)(Nc1cccc(C)n1)C(F)(F)F (stereo not drawn),-0.1,-2.0,-3.7
COC(=O)c1ccc(NC(=O)C2CC3CCC2C3)cc1 (stereo not drawn),-3.1,32.1*,-3.1
Cc1cc(NC(=O)c2cc(C)on2)no1,-1.6,-3.1,-1.5
C[C@@H]1CCCCO[C@@H](CN(C)Cc2ccc3c(c2)OCO3)[C@H](C)CN([C@@H](C)CO)C(=O)c2cc(NC(=O)Cc3ccccc3)ccc2O1,/,/,8.9
Cc1ccc(S(=O)(=O)CCC(=O)Nc2nc(-c3ccncc3)cs2)cc1,-2.8,-1.8,-3.2
Cc1ccc(NC(=O)CCC(=O)N/N=C/c2ccc(O)cc2O)cc1,-0.8,-6.0,71.1*
CC(C)NC(=O)Nc1ccc2c(c1)CC(=O)N([C@H](C)CO)C[C@@H](C)[C@@H](CN(C)S(=O)(=O)c1cn(C)cn1)O2,/,/,-4.6
CC1(C)C(/C=C/C=C/C=C/C=C2\N(CCCCS(=O)(=O)O)c3ccc4ccccc4c3C2(C)C)=[N+](CCCCS(=O)(=O)[O-])c2ccc3ccccc3c21,2.5,-8.8,65.5*
O=[N+]([O-])c1cccc(C=NNc2ccc3ccccc3n2)c1O,1.1,-7.1,71.9*
COc1cc(C(=O)OCC(=O)Nc2nnc(-c3ccccc3)o2)cc(OC)c1OC,-1.1,-1.9,46.9*
CCOC(=O)C1CCN(Cc2ccc(O)c3ncccc23)CC1,-0.2,0.1,69.3*
CN1C(=O)c2cc(NC(=O)Nc3ccc(Cl)cc3)ccc2OC[C@@H]2O[C@@H](CC(=O)O)CC[C@@H]21,/,/,12.9
SMILES,CAL PDZ FP-1,CAL PDZ FP-2,ARNT TACC3 PPI
CCOc1ccccc1NC(=O)N1CCCC(c2nc(-c3ccc(C)o3)no2)C1 (stereo not drawn),-1.3,76.0*,2.9
O=C(NCCN1CCOCC1)c1cc(-c2cccc(O)c2)on1,-1.8,-0.9,-6.5
COc1ccc(NC(=O)N[C@H]2CC[C@@H](CCn3cc(-c4ccccc4)nn3)O[C@H]2CO)cc1,/,/,1.6
CCn1cc(S(=O)(=O)CC(=O)Nc2cccc(C)c2)c2ccccc21,-1.0,/,-2.0
CC(C)(C)Nc1nc(C(N)=O)nc(N2CCOCC2)n1,0.2,/,22.2
CCc1ccc(CN(C(=O)COc2c(C)cccc2C)C2CCS(=O)(=O)C2)cc1 (stereo not drawn),-2.4,-4.1,-2.1
COC(=O)c1ccccc1NC(=S)N1CCN(C2CCCCC2)CC1,-0.7,60.8*,2.2
Brc1ccccc1/C=N/Nc1ccc2ccccc2n1,-1.5,-3.7,8.1
Cc1c(C(=O)N2CCCCCC2)nnn1-c1nonc1N,-0.1,48.5*,-2.7
COc1ccc(CCNC(=O)CN2C(=O)NC3(CCOc4ccccc43)C2=O)cc1 (stereo not drawn),-0.5,0.1,-1.0
CN(C)CC(=O)N1[C@@H]2Cn3c(ccc(-c4ccccc4)c3=O)[C@H]1[C@@H](C(=O)N1CCOCC1)[C@@H]2CO,/,/,-10.7
Cc1[nH]c2ccccc2c1C(=O)C(=O)NCCOc1ccccc1,-0.6,45.9*,-3.7
Cn1cnc(S(=O)(=O)N[C@H]2CC[C@@H](CC(=O)Nc3ccc(-c4ccccc4)cc3)O[C@H]2CO)c1,/,/,-7.5
NCCC(=O)NCCc1cnc[nH]1,0.6,-1.1,/
Cc1noc(C)c1NC(=O)N[C@H]1C=C[C@H](CC(=O)N2CCCCC2)O[C@H]1CO,/,/,-7.6
O=C(Nc1ccc(Cl)c([N+](=O)[O-])c1)c1ccc2c(c1)OCCO2,17.2,30.3*,-1.6
COC(=O)C[C@@H]1CC[C@H](NS(=O)(=O)c2ccc(OC)cc2)[C@@H](CO)O1,/,/,24.0
O=S(=O)(c1ccccc1)N1C[C@H]2[C@@H](c3ccccc31)[C@@H](CO)N2Cc1ccccc1,/,/,2.4
COc1ccc(N2CCN(S(=O)(=O)CCNC(=O)COc3ccccc3OC)CC2)cc1,-1.0,-1.4,3.3
COc1cc(NC(=O)c2cccs2)c(OC)cc1NC(=O)CCC(=O)Nc1cccc2ncccc12,-0.3,-5.0,13.6
O=C(Nc1ccc(Cl)cc1)NN1CCCCCC1,-1.1,-5.4,-3.6
CCn1cc(C(=O)NC2CCCCCC2)c2cc(OC)c(OC)cc2c1=O,-0.8,47.7*,2.6
O=C(Cn1c(=O)oc2cc(S(=O)(=O)N3CCCC3)ccc21)Nc1ccccc1Br,-1.3,60.6*,-8.4
COC(=O)c1ccc(NC(=O)c2ccc(NC(=O)C3CCCO3)cc2)cc1 (stereo not drawn),-1.0,+,-5.0
CCC(C)[C@H](NC(=O)N1CCCC1)C(=O)OC (stereo partly drawn),0.5,-4.0,-7.0
SMILES,CAL PDZ FP-1,CAL PDZ FP-2,ARNT TACC3 PPI
CN(Cc1ccccc1Br)C(=O)CN1C(=O)NC2(CCCCCC2)C1=O,-0.4,39.0*,-7.2
CCn1c(C)nc2cc(C(=O)N/N=C/c3cccc(OC)c3O)ccc21,-2.7,-10.5,40.4*
COc1ccc(S(=O)(=O)Nc2cccc3c2O[C@@H](CN(C)S(=O)(=O)c2ccc(Cl)cc2)[C@H](C)CN([C@@H](C)CO)C3=O)cc1,/,/,-21.6
O=C(C[C@@H]1C[C@H]2c3cc(NC(=O)C4CCOCC4)ccc3O[C@H]2[C@H](CO)O1)NCc1ccc(Cl)cc1,/,/,-11.8
C[C@H](CO)N1C[C@H](C)[C@@H](CN(C)Cc2ccncc2)Oc2ccc(NS(=O)(=O)c3cn(C)cn3)cc2CC1=O,/,/,-4.8
O=C(Nc1nccs1)c1ccccc1N=Cc1ccccc1,6.1,58.8*,-10.4
CCC(=O)Nc1ccc2c(c1)OC[C@@H](C)N(C(=O)COC)C[C@@H](C)[C@H](OC)CN(C)C2=O,/,/,-2.5
Cc1ccc(NC(=O)C(NC2CCCC2)c2ccccc2)cc1Cl (stereo not drawn),-1.1,57.9*,-1.6
CC(=O)NNC(=O)CN1C(=O)/C(=C/c2ccccc2)SC1=S,-2.3,0.5,-2.6
COCC(=O)N(C)C[C@@H]1Oc2ncc(C3=CCCC3)cc2C(=O)N([C@@H](C)CO)C[C@@H]1C,/,/,4.2
C[C@H](NC(=O)c1ccco1)C(=O)Nc1nc(-c2ccccn2)cs1,0.2,-5.6,68.2*
Cc1noc(C)c1NC(=O)N(C)C[C@H]1Oc2ccc(NS(=O)(=O)c3cccs3)cc2CC(=O)N([C@@H](C)CO)C[C@@H]1C,/,/,-7.1

# Screening results deposited in PubChem BioAssay by Broad Institute.
